In series [1] the test system is Salmonella typhimurium. Put plainly: Genotoxicity in Salmonella typhimurium TA98 assessed as increase in number of revertants at 0.156 mg/ml in presence of aroclor-1254-induced Sprague-Dawley rat liver microsomal S9 fraction by Ames-MPF assay relative to baseline. Format: toxicity. Particulars: salmonella enterica subsp. enterica serovar typhimurium, microsomes. In outline: (§1)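 AmesMPF 98/100 fluctuation format with S. typhimurium TA98 (frameshift) and TA100 (base-pair substitution), run with and without S9. Compounds were made up in DMSO at 0.156–5 mg/mL, six levels; solvent control was 4% DMSO. With S9, positive controls were 2-aminoanthracene at 1 µg/mL (TA98) and 2.5 µg/mL (TA100). Wells turned yellow by pH drop were scored positive. Fold over baseline is mean positive wells divided by (zero-dose mean + 1 SD). Student's t-test, p<0.05.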
On the technique in general: Microsomes from liver hold many membrane-bound enzymes, among them those of drug oxidation.

Series [2] relates to Salmonella typhimurium. Put plainly: Genotoxicity in Salmonella typhimurium TA98 assessed as increase in number of revertants at 1.25 mg/ml in presence of aroclor-1254-induced Sprague-Dawley rat liver microsomal S9 fraction by Ames-MPF assay relative to baseline. Format: toxicity. Particulars: salmonella enterica subsp. enterica serovar typhimurium, microsomes. In outline:
as §1

The test system of series [3] is Salmonella typhimurium. The series is described as follows: Genotoxicity in Salmonella typhimurium TA98 assessed as increase in number of revertants at 2.5 mg/ml in absence of aroclor-1254-induced Sprague-Dawley rat liver microsomal S9 fraction by Ames-MPF assay relative to baseline. The following applies: salmonella enterica subsp. enterica serovar typhimurium, microsomes. Format: toxicity. A digest of the protocol:
as §1

The test system of the next series is NIH3T3. Put plainly: Cytotoxicity against mouse NIH/3T3 cells by MTT assay. Format: cell-based. In outline: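 NIH/3T3 mouse embryonic fibroblasts seeded at 1x10^4 cells per well and grown per supplier recommendations. Compounds tested over 0.0316-1000 µM by MTT reduction to formazan; IC50 determined.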
(Tetrazolium dyes change colour on reduction, which living cells bring about.)

Series [4] deals with Salmonella typhimurium. The series is described as follows: Genotoxicity in Salmonella typhimurium TA100 assessed as increase in number of revertants at 5 mg/ml in absence of aroclor-1254-induced Sprague-Dawley rat liver microsomal S9 fraction by Ames-MPF assay relative to baseline. The class given is toxicity. Particulars: salmonella enterica subsp. enterica serovar typhimurium, microsomes. A digest of the protocol:
as §1

Series [5] deals with Salmonella typhimurium. The series is described as follows: Genotoxicity in Salmonella typhimurium TA98 assessed as increase in number of revertants at 2.5 mg/ml in presence of aroclor-1254-induced Sprague-Dawley rat liver microsomal S9 fraction by Ames-MPF assay relative to baseline. The following applies: salmonella enterica subsp. enterica serovar typhimurium, microsomes. Format: toxicity. In outline:
as §1

For series [6], the target named is T1, Amine oxidase [flavin-containing] B (Homo sapiens, UniProt P27338).
T1 sequence (P27338 whole entry): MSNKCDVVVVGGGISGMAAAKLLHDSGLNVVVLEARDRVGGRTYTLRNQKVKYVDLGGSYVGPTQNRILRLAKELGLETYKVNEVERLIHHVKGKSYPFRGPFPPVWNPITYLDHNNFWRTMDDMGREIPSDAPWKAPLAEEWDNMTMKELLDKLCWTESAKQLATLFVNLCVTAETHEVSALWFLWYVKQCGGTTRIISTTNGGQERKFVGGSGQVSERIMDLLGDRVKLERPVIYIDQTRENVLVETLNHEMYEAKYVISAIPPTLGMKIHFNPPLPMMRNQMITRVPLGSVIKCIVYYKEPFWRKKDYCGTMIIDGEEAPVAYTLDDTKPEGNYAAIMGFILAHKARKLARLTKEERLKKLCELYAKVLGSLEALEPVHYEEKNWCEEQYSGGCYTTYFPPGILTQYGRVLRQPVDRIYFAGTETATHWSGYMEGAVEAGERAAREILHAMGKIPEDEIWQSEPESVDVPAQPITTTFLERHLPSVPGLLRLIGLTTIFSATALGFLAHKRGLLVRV
Put plainly: Inhibition of recombinant human MAO-B expressed in baculovirus infected BTI insect cells using tyramine as substrate pretreated for 30 mins followed by substrate addition incubated for 30 mins measured at 5 mins interval by horse-radish peroxidase/amplex red-based fluorometric method. Format: cell-based.

Series [7] has as its system Salmonella typhimurium. Put plainly: Genotoxicity in Salmonella typhimurium TA98 assessed as increase in number of revertants at 1.25 mg/ml in absence of aroclor-1254-induced Sprague-Dawley rat liver microsomal S9 fraction by Ames-MPF assay relative to baseline. Format: toxicity. Particulars: salmonella enterica subsp. enterica serovar typhimurium, microsomes. A digest of the protocol:
as §1

The subject of series [8] is Salmonella typhimurium. The series is described as follows: Genotoxicity in Salmonella typhimurium TA98 assessed as increase in number of revertants at 0.156 mg/ml in absence of aroclor-1254-induced Sprague-Dawley rat liver microsomal S9 fraction by Ames-MPF assay relative to baseline. Format: toxicity. The following applies: salmonella enterica subsp. enterica serovar typhimurium, microsomes. In outline:
as §1

Series [9] relates to Salmonella typhimurium. Put plainly: Genotoxicity in Salmonella typhimurium TA98 assessed as increase in number of revertants at 0.625 mg/ml in absence of aroclor-1254-induced Sprague-Dawley rat liver microsomal S9 fraction by Ames-MPF assay relative to baseline. Format: toxicity. The following applies: salmonella enterica subsp. enterica serovar typhimurium, microsomes. In outline:
as §1

Series [10] has as its system Salmonella typhimurium. The series is described as follows: Genotoxicity in Salmonella typhimurium TA98 assessed as increase in number of revertants at 5 mg/ml in presence of aroclor-1254-induced Sprague-Dawley rat liver microsomal S9 fraction by Ames-MPF assay relative to baseline. The class given is toxicity. Particulars: salmonella enterica subsp. enterica serovar typhimurium, microsomes. A digest of the protocol: as §1

Series [11] relates to Salmonella typhimurium. The series is described as follows: Genotoxicity in Salmonella typhimurium TA100 assessed as increase in number of revertants at 0.156 mg/ml in absence of aroclor-1254-induced Sprague-Dawley rat liver microsomal S9 fraction by Ames-MPF assay relative to baseline. The class given is toxicity. Particulars: salmonella enterica subsp. enterica serovar typhimurium, microsomes. In outline:
as §1

Series [12] concerns Salmonella typhimurium. The series is described as follows: Genotoxicity in Salmonella typhimurium TA100 assessed as increase in number of revertants at 0.156 mg/ml in presence of aroclor-1254-induced Sprague-Dawley rat liver microsomal S9 fraction by Ames-MPF assay relative to baseline. Format: toxicity. The following applies: salmonella enterica subsp. enterica serovar typhimurium, microsomes. A digest of the protocol: as §1

Series [13] concerns Salmonella typhimurium. The series is described as follows: Genotoxicity in Salmonella typhimurium TA98 assessed as increase in number of revertants at 0.625 mg/ml in presence of aroclor-1254-induced Sprague-Dawley rat liver microsomal S9 fraction by Ames-MPF assay relative to baseline. Format: toxicity. The following applies: salmonella enterica subsp. enterica serovar typhimurium, microsomes. A digest of the protocol:
as §1

Series [14] deals with Salmonella typhimurium. Put plainly: Genotoxicity in Salmonella typhimurium TA100 assessed as increase in number of revertants at 1.25 mg/ml in absence of aroclor-1254-induced Sprague-Dawley rat liver microsomal S9 fraction by Ames-MPF assay relative to baseline. Format: toxicity. The following applies: salmonella enterica subsp. enterica serovar typhimurium, microsomes. In outline: as §1

In series [15] the test system is Salmonella typhimurium. The series is described as follows: Genotoxicity in Salmonella typhimurium TA100 assessed as increase in number of revertants at 1.25 mg/ml in presence of aroclor-1254-induced Sprague-Dawley rat liver microsomal S9 fraction by Ames-MPF assay relative to baseline. The following applies: salmonella enterica subsp. enterica serovar typhimurium, microsomes. Format: toxicity. A digest of the protocol:
as §1

Series [16] concerns Salmonella typhimurium. Put plainly: Genotoxicity in Salmonella typhimurium TA100 assessed as increase in number of revertants at 0.625 mg/ml in absence of aroclor-1254-induced Sprague-Dawley rat liver microsomal S9 fraction by Ames-MPF assay relative to baseline. Particulars: salmonella enterica subsp. enterica serovar typhimurium, microsomes. The class given is toxicity. A digest of the protocol:
as §1

The subject of series [17] is Salmonella typhimurium. The series is described as follows: Genotoxicity in Salmonella typhimurium TA100 assessed as increase in number of revertants at 2.5 mg/ml in absence of aroclor-1254-induced Sprague-Dawley rat liver microsomal S9 fraction by Ames-MPF assay relative to baseline. The class given is toxicity. The following applies: salmonella enterica subsp. enterica serovar typhimurium, microsomes. A digest of the protocol: as §1

Series [18] has as its system Salmonella typhimurium. The series is described as follows: Genotoxicity in Salmonella typhimurium TA98 assessed as increase in number of revertants at 0.3125 mg/ml in absence of aroclor-1254-induced Sprague-Dawley rat liver microsomal S9 fraction by Ames-MPF assay relative to baseline. Format: toxicity. The following applies: salmonella enterica subsp. enterica serovar typhimurium, microsomes. A digest of the protocol:
as §1

Series [19] relates to Salmonella typhimurium. Put plainly: Genotoxicity in Salmonella typhimurium TA98 assessed as increase in number of revertants at 5 mg/ml in absence of aroclor-1254-induced Sprague-Dawley rat liver microsomal S9 fraction by Ames-MPF assay relative to baseline. Format: toxicity. The following applies: salmonella enterica subsp. enterica serovar typhimurium, microsomes. In outline:
as §1

Series [20] relates to Salmonella typhimurium. The series is described as follows: Genotoxicity in Salmonella typhimurium TA100 assessed as increase in number of revertants at 2.5 mg/ml in presence of aroclor-1254-induced Sprague-Dawley rat liver microsomal S9 fraction by Ames-MPF assay relative to baseline. Format: toxicity. Particulars: salmonella enterica subsp. enterica serovar typhimurium, microsomes. A digest of the protocol:
as §1

By IC50 is commonly meant the concentration that inhibits the measured activity by half.

Regarding `C#CCn1c(-c2ccc(C(=O)N/N=C/c3cccnc3)cc2)nc2ccccc21`, the “fold change (FC)” value in the series with Salmonella typhimurium [1] turned out to be 0.35; in the series on Salmonella typhimurium [2], 0.52; in the series on Salmonella typhimurium [3] it was 0.4; in the series with Salmonella typhimurium [4], 0.89; in the series on Salmonella typhimurium [5], 0.52; with Salmonella typhimurium [7], 0.68. Besides, the “fold change (FC)” value in the series with Salmonella typhimurium [8] was 1.03; in the series with Salmonella typhimurium [9] it was 0.51; with Salmonella typhimurium [10], 0; with Salmonella typhimurium [11], 0.74; in the series with Salmonella typhimurium [12], 0.53; in the series on Salmonella typhimurium [13], 0.35. Besides, the “fold change (FC)” value with Salmonella typhimurium [14] amounted to 0.64; with Salmonella typhimurium [15] it was 0.33; in the series with Salmonella typhimurium [16], 0.84; in the series on Salmonella typhimurium [17], 0.74; in the series with Salmonella typhimurium [18], 0.74; in the series with Salmonella typhimurium [19], 0.46. Also, the “fold change (FC)” value in the series on Salmonella typhimurium [20] came out at 0.27. For the same compound, the IC50 with NIH3T3 came out at 316 µM; in [6], 0.075 µM.
On to `C#CCn1c(-c2ccc(C(=O)N/N=C/c3ccc(F)cc3)cc2)nc2ccccc21`, for which the “fold change (FC)” value with Salmonella typhimurium [1] stood at 1.3; with Salmonella typhimurium [2], 2.13; in the series on Salmonella typhimurium [3], 0.28; in the series on Salmonella typhimurium [4], 1.63; in the series on Salmonella typhimurium [5] it was 2.95; in the series on Salmonella typhimurium [7], 0.28. The “fold change (FC)” value with Salmonella typhimurium [8] is reported as 0.68; in the series on Salmonella typhimurium [9], 0.23; with Salmonella typhimurium [10], 3.07; in the series with Salmonella typhimurium [11] it was 0.89; with Salmonella typhimurium [12] it was 0.79; in the series on Salmonella typhimurium [13], 2.01. In addition, the “fold change (FC)” value is 0.59 in the series with Salmonella typhimurium [14]; 1.46 in the series on Salmonella typhimurium [15]; 0.69 in the series on Salmonella typhimurium [16]; 1.78 with Salmonella typhimurium [17]; 0.46 in the series with Salmonella typhimurium [18]; 0.34 with Salmonella typhimurium [19]. The “fold change (FC)” value with Salmonella typhimurium [20] was 1.88. In addition, the IC50 in the series on NIH3T3 was at least 1000 µM; in series [6], 0.136 µM.
